Columns and labels:
[1] = Inhibition of rat protein farnesyltransferase pretreated for 15 mins followed by dansyl-Gly-Cys-Val-Leu-Ser-OH substrate addition in presence of farnesyl pyrophosphate measured after 30 mins by fluorescence assay
[2] = system: HepG2; test: Antiproliferative activity against human HepG2 cells measured after 72 hrs by SRB assay; assay type: functional; conditions: HepG2, 72 h
Outline: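 HepG2 cells from BCRC grown in RPMI 1640 with 10% FBS, nonessential amino acids, penicillin/streptomycin at 37 °C, 5% CO2. Cells were seeded in 10% FBS medium, and a T0 plate was TCA-fixed at 24 h. Compound or DMSO was added for 72 h, then cells were fixed with 10% TCA and stained with 0.4% SRB. Absorbance read at 515 nm; % growth vs T0 and control gave GI50.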

[3] = Inhibition of porcine brain protein farnesyltransferase using p21 ras protein as substrate in presence of [3H]FPP after 1 hr by liquid scintillation counting method; set-up: species or system Sus scrofa

| SMILES | IC50 [1] [µM] | GI50 [2] [µM] | IC50 [3] [µM] |
| --- | --- | --- | --- |
| COC1=CC(=O)[C@@]2(c3cc(=O)c4c(O)cc(O)cc4o3)[C@H](CC=C(C)[C@@H]2C[C@]2(C)[C@@H](C(=O)O)CC=C3[C@H]2CCCC3(C)C)C1=O | 5.1 | > 10 | – |
| COC1=CC(=O)[C@@]2(c3cc(=O)c4ccc(OC)cc4o3)[C@H](C[C@]3(C)[C@@H](C(=O)O)CC=C4[C@H]3CCCC4(C)C)C(C)=CC[C@H]2C1=O | 7.5 | > 10 | – |
| COC1=CC(=O)[C@@]2(c3cc(=O)c4c(O)cc(O)cc4o3)[C@H](C[C@]3(C)[C@@H](C(=O)O)CC=C4[C@H]3CCCC4(C)C)C(C)=CC[C@H]2C1=O | 8.5 | > 10 | – |

Further molecules by falling IC50 [1], results first:

| IC50 [1] [µM] | GI50 [2] [µM] | IC50 [3] [µM] | SMILES |
| --- | --- | --- | --- |
| 47 | > 10 | – | COC1=CC(=O)[C@@]2(c3cc(=O)c4ccc(O)cc4o3)[C@H](C[C@]3(C)[C@@H](C(=O)O)CC=C4[C@H]3CCCC4(C)C)C(C)=CC[C@H]2C1=O |
| 27.9 | > 10 | – | COC1=CC(=O)[C@@]2(c3cc(=O)c4ccc(O)cc4o3)[C@H](CC=C(C)[C@@H]2C[C@]2(C)[C@@H](C(=O)O)CC=C3[C@H]2CCCC3(C)C)C1=O |
| 5 | 8.6 | – | COC1=CC(=O)[C@@]2(c3cc(=O)c4c(O)cc(OC)cc4o3)[C@H](C[C@]3(C)[C@@H](C(=O)O)CC=C4[C@H]3CCCC4(C)C)C(C)=CC[C@H]2C1=O |
| 0.1 | – | 0.05 to 0.075 | CSCC[C@H](NC(=O)c1ccc(NC(=O)[C@@H](N)CS)cc1)C(=O)O |

— ChEMBL document CHEMBL4041489, “Meroterpenoids and Chalcone-Lignoids from the Roots of Mimosa diplotricha” (J Nat Prod, 2016)
